Data taken from PubChem BioAssay AID624121 (Johns Hopkins Ion Channel Center, 2012).

Target: Potassium channel subfamily K member 9 (Homo sapiens) (UniProt Q9NPC2)
Assay: blockade of KCNK9 potassium currents – cell-based, manual electrophysiology, SAR follow-up (AID 624121)
Conditions: HEK293 KCNK9 stable, whole-cell patch clamp current; at 1 µM; active compounds read high
In short: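 Material: inducible KCNK9-expressing HEK293 cell line; medium: NaCl bath with 5 mM KCl, KCl pipette, pH 7.3; times: induction 16–24 h pre-recording, 30 s ramp interval; measured by: whole-cell voltage-clamp recording of KCNK9 current at -20 mV; measure: percent current inhibition at -20 mV versus current in 5 mM K+ bath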

Sequence of Potassium channel subfamily K member 9 (Homo sapiens) (Q9NPC2 whole entry, looked up): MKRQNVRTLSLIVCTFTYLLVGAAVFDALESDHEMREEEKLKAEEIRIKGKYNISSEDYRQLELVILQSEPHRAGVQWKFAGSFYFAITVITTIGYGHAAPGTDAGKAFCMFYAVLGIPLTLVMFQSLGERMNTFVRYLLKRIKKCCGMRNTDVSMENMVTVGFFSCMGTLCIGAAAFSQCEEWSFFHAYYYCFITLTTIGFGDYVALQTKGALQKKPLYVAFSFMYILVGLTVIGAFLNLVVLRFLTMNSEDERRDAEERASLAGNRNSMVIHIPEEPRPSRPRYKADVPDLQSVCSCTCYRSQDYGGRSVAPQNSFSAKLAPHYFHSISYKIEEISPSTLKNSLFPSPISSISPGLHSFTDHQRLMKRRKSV

For `C[C@@H]([C@@H]1CC2CC[C@H]1C2)n1c(-c2ccco2)n[nH]c1=S`, the inhibition was 55.2%.
